Publication PMC11754507 (Ophthalmology Science, 2024)

Experiments:
[1] = type: in vivo, human; conditions: intravitreal
Outline: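 Serum levels pooled from 4 clinical studies in adults with GA or nAMD, after single intravitreal 4, 10 or 20 mg or 15 mg monthly or every other month. LLOQ 0.10 μg/mL; BLQ samples (>20%) handled by M3 method. Vitreous dose compartment, first-order absorption into one serum compartment, first-order elimination; stepwise covariates (forward α=0.05, backward α=0.001); half-lives are median empirical Bayes estimates.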

[2] = test system: systemic C3 activation (classical pathway); conditions: serum concentration threshold for inhibition of systemic C3 activation; cited from earlier work
[3] = test system: systemic C3 activation (alternative pathway); conditions: serum concentration threshold for inhibition of systemic C3 activation; cited from earlier work
[4] = median empirical Bayes estimated

pegcetacoplan
VC/F, Transformed Estimate ([1]; apparent volume of the central serum compartment, 261 patients with GA or nAMD): 1.83 L
half-life based on the slowest rate process [1]: approximately 2 weeks
absorption half-life (vitreous-to-serum) [1, 4]: 314 h
elimination half-life (serum) [1, 4]: 108 h
KA, Transformed Estimate ([1]; vitreous-to-serum absorption rate constant, 261 patients with GA or nAMD): 0.0528 day⁻¹
EC50, classical pathway [2]: 5.90 µg/mL
half-maximal effective concentration [EC50], alternative pathway [3]: 2.77 µg/mL
